pEC50, pIC50: −log10 of the molar value. The source made the active and inactive calls. No cut-off for these calls is given here.
Experiments:
[1] = target: T1, Protein deacetylase HDAC6 (Homo sapiens, UniProt Q9UBN7); assay: Inhibition of HDAC6 (unknown origin) using Boc-Lys(acetyl)-AMC as substrate preincubated for 1 hr followed by substrate addition measured after 2 hrs by fluorescence assay
T1 sequence (Q9UBN7 whole entry): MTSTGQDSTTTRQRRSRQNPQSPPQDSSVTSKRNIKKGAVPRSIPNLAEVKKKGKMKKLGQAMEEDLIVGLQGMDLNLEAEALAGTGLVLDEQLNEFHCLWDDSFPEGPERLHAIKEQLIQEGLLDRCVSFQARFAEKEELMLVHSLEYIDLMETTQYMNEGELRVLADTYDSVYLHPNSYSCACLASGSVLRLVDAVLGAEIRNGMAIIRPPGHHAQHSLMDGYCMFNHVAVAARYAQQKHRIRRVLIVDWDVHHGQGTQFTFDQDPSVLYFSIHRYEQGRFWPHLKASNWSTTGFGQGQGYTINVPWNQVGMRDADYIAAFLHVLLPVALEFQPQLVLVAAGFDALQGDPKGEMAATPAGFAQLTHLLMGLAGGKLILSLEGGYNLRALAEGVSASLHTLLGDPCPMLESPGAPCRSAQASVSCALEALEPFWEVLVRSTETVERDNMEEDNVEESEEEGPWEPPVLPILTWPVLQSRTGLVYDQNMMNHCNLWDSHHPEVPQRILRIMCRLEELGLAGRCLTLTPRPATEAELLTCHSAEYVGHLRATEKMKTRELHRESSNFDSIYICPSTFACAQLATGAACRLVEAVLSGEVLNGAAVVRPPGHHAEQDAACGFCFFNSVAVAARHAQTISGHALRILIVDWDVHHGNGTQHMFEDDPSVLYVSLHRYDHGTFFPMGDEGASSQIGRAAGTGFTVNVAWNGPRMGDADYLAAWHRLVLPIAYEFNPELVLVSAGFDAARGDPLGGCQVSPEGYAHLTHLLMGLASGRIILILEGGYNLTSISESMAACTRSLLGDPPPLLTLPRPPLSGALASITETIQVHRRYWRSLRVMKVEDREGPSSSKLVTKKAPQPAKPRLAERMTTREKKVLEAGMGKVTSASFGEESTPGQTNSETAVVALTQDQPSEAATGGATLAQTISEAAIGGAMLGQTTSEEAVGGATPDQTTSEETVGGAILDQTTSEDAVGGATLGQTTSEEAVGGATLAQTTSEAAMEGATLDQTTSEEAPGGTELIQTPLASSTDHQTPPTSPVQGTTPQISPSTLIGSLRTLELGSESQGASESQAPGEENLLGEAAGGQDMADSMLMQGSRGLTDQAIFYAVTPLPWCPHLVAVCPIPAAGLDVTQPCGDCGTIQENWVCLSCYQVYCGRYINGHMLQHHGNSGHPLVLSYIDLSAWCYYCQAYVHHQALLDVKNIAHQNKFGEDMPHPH
Method in brief: (§1)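 Recombinant HDAC incubated with serial compound dilutions at 30 °C for 1 h. Reaction run 2 h at 30 °C, stopped with developer containing trypsin and TSA. Fluorescence read after 30 min at 360/460 nm. Inhibition relative to control wells; IC50 from variable-slope fit.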

Histone deacetylase 2 [2] = target: T2, Histone deacetylase 2 (Homo sapiens, UniProt Q92769); assay: Inhibition of full length recombinant human C-terminal FLAG/His-tagged HDAC2 expressed in baculovirus expression system using Boc-Lys(acetyl)-AMC as substrate preincubated for 1 hr followed by substrate addition measured after 2 hrs by fluorescence assay; method in brief: as §1
[3] = target: T3, Histone deacetylase 3/Nuclear receptor corepressor 2 (HDAC3/NCoR2) (Homo sapiens, UniProt O15379); assay: Inhibition of full length recombinant human C-terminal His-tagged HDAC3/N-terminal GST-tagged NCOR2 co-expressed in baculovirus expression system using Boc-Lys(acetyl)-AMC as substrate preincubated for 1 hr followed by substrate addition measured after 2 hrs by fluorescence assay; method in brief: as §1
Histone deacetylase 1 [4] = target: T4, Histone deacetylase 1 (Homo sapiens, UniProt Q13547); assay: Inhibition of full length recombinant human C-terminal FLAG/His-tagged HDAC1 expressed in baculovirus expression system using Boc-Lys(acetyl)-AMC as substrate preincubated for 1 hr followed by substrate addition measured after 2 hrs by fluorescence assay; method in brief: as §1
MV4-11 [5] = assay: Antiproliferative activity against human MV4-11 cells after 48 hrs by CellTiter-Blue assay; format: functional, cell-based; details: MV4-11, 48 h
Histone deacetylase 2 [6] = target: T2, Histone deacetylase 2; assay: (§2) Mixed-type inhibition of full length recombinant human C-terminal FLAG/His-tagged HDAC2 expressed in baculovirus expression system using Boc-Lys(acetyl)-AMC as substrate preincubated for 2 hrs followed by substrate addition measured after 2 hrs by Lineweaver-Burk plot analysis
Method in brief: (§3)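 Recombinant human HDAC2 or HDAC3 incubated 2 h at 30 °C with inhibitor at several concentrations in HDAC buffer. Serially diluted Boc-Lys(acetyl)-AMC added for 2 h, then quenched with 5 mg/mL trypsin and 1 μM TSA. Fluorescence read at 360/460 nm. Vmax and Km from Michaelis–Menten fits, shown as Lineweaver–Burk plots.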

Histone deacetylase 1 [7] = target: T4, Histone deacetylase 1; assay: Inhibition of full length recombinant human C-terminal FLAG/His-tagged HDAC1 expressed in baculovirus expression system using Boc-Lys(acetyl)-AMC as substrate preincubated for 60 mins followed by substrate addition measured after 2 hrs by fluorescence assay
Method in brief: (§4)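 Recombinant HDAC1 was preincubated with serially diluted inhibitor at 30 °C for the stated time. Boc-Lys(acetyl)-AMC was then added and the reaction ran 2 h at 30 °C. It was stopped with a trypsin/trichostatin A developer, and fluorescence was read 30 min later (ex 360/em 460 nm). Inhibition was taken relative to control wells, and IC50 came from a variable-slope log(inhibitor)–normalized response fit.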

[8] = target: Histone deacetylase 3/Nuclear receptor corepressor 2 (HDAC3/NCoR2) (Homo sapiens) (UniProt O15379+Q9Y618); assay: as §2, with “His-tagged HDAC3/N-terminal GST-tagged NCOR2 co-expressed” for “FLAG/His-tagged HDAC2 expressed”; method in brief: as §3
Histone deacetylase 2 [9] = target: T2, Histone deacetylase 2; assay: Inhibition of full length recombinant human C-terminal FLAG/His-tagged HDAC2 expressed in baculovirus expression system using Boc-Lys(acetyl)-AMC as substrate preincubated for 15 mins followed by substrate addition measured after 2 hrs by fluorescence assay
Method in brief: (§5)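 Recombinant HDAC2 preincubated with serial compound dilutions at 30 °C for 15, 30, 60 or 90 min. Boc-Lys(acetyl)-AMC added and reaction run 2 h at 30 °C, then stopped with trypsin/TSA developer. Fluorescence read at 360/460 nm; IC50 from variable-slope fit of control-normalized inhibition.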

Histone deacetylase 2 [10] = target: T2, Histone deacetylase 2; assay: Inhibition of full length recombinant human C-terminal FLAG/His-tagged HDAC2 expressed in baculovirus expression system using Boc-Lys(acetyl)-AMC as substrate preincubated for 60 mins followed by substrate addition measured after 2 hrs by fluorescence assay; method in brief: as §5
Histone deacetylase 2 [11] = target: T2, Histone deacetylase 2; assay: Inhibition of full length recombinant human C-terminal FLAG/His-tagged HDAC2 expressed in baculovirus expression system using Boc-Lys(acetyl)-AMC as substrate preincubated for 90 mins followed by substrate addition measured after 2 hrs by fluorescence assay; method in brief: as §5
Histone deacetylase 2 [12] = target: T2, Histone deacetylase 2; assay: Inhibition of full length recombinant human C-terminal FLAG/His-tagged HDAC2 expressed in baculovirus expression system using Boc-Lys(acetyl)-AMC as substrate preincubated for 30 mins followed by substrate addition measured after 2 hrs by fluorescence assay; method in brief: as §5
Histone deacetylase 1 [13] = target: T4, Histone deacetylase 1; assay: Inhibition of full length recombinant human C-terminal FLAG/His-tagged HDAC1 expressed in baculovirus expression system using Boc-Lys(acetyl)-AMC as substrate preincubated for 90 mins followed by substrate addition measured after 2 hrs by fluorescence assay; method in brief: as §4
Histone deacetylase 1 [14] = target: T4, Histone deacetylase 1; assay: Inhibition of full length recombinant human C-terminal FLAG/His-tagged HDAC1 expressed in baculovirus expression system using Boc-Lys(acetyl)-AMC as substrate preincubated for 15 mins followed by substrate addition measured after 2 hrs by fluorescence assay; method in brief: as §4
MV4-11 [15] = assay: Downregulation of HDAC6 protein expression in human MV4-11 cells at 5 uM after 24 hrs by Western blot analysis; format: functional, cell-based
Method in brief: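 MV4-11 cells treated 24 h at 0.25, 0.5, 1 and 2 μM, with 5 μM SAHA as reference. RIPA lysates normalized by BCA, run on 4–12% Bis-Tris gels, probed with primary antibodies at 1/1000 overnight at 4 °C. HDAC6 and acetylated histones/tubulin detected; actin as loading control. Representative of n = 2.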

[16] = target: T3, Histone deacetylase 3/Nuclear receptor corepressor 2 (HDAC3/NCoR2); assay: Inhibition of full length recombinant human C-terminal His-tagged HDAC3/N-terminal GST-tagged NCOR2 co-expressed in baculovirus expression system using Boc-Lys(acetyl)-AMC as substrate preincubated for 90 mins followed by substrate addition measured after 2 hrs by fluorescence assay
Histone deacetylase 1 [17] = target: T4, Histone deacetylase 1; assay: Inhibition of full length recombinant human C-terminal FLAG/His-tagged HDAC1 expressed in baculovirus expression system using Boc-Lys(acetyl)-AMC as substrate preincubated for 30 mins followed by substrate addition measured after 2 hrs by fluorescence assay
[18] = target: T3, Histone deacetylase 3/Nuclear receptor corepressor 2 (HDAC3/NCoR2); assay: Inhibition of full length recombinant human C-terminal His-tagged HDAC3/N-terminal GST-tagged NCOR2 co-expressed in baculovirus expression system using Boc-Lys(acetyl)-AMC as substrate preincubated for 30 mins followed by substrate addition measured after 2 hrs by fluorescence assay
[19] = target: T3, Histone deacetylase 3/Nuclear receptor corepressor 2 (HDAC3/NCoR2); assay: Inhibition of full length recombinant human C-terminal His-tagged HDAC3/N-terminal GST-tagged NCOR2 co-expressed in baculovirus expression system using Boc-Lys(acetyl)-AMC as substrate preincubated for 60 mins followed by substrate addition measured after 2 hrs by fluorescence assay
[20] = target: T3, Histone deacetylase 3/Nuclear receptor corepressor 2 (HDAC3/NCoR2); assay: Inhibition of full length recombinant human C-terminal His-tagged HDAC3/N-terminal GST-tagged NCOR2 co-expressed in baculovirus expression system using Boc-Lys(acetyl)-AMC as substrate preincubated for 15 mins followed by substrate addition measured after 2 hrs by fluorescence assay

T2 sequence (Q92769 whole entry): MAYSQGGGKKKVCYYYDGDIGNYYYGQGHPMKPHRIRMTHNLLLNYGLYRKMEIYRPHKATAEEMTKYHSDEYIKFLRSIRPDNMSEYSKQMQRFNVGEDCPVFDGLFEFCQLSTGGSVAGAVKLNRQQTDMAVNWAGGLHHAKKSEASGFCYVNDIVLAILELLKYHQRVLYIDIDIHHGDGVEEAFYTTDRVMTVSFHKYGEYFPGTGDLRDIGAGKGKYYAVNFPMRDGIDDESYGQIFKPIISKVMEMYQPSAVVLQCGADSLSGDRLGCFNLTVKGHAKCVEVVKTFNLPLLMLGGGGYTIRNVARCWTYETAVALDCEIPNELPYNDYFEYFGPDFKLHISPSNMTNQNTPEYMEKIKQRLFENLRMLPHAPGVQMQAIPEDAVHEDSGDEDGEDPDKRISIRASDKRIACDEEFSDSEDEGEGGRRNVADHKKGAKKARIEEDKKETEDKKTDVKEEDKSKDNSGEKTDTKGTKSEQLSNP
T4 sequence (Q13547 whole entry): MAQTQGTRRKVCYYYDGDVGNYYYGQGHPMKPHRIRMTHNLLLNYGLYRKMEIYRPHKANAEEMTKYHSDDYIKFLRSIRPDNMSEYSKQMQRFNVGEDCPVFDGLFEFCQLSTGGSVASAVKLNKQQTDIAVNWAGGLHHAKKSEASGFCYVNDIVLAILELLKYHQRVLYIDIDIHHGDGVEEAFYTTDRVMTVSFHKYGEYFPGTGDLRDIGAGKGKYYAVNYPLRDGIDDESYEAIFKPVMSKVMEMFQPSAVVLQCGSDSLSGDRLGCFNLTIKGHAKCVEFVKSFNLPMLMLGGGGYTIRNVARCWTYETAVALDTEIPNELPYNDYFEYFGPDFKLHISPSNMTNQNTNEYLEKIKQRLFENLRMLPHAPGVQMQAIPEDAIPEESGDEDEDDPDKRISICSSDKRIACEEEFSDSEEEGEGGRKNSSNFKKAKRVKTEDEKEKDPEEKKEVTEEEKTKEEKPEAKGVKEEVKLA
T3 sequence (O15379 whole entry): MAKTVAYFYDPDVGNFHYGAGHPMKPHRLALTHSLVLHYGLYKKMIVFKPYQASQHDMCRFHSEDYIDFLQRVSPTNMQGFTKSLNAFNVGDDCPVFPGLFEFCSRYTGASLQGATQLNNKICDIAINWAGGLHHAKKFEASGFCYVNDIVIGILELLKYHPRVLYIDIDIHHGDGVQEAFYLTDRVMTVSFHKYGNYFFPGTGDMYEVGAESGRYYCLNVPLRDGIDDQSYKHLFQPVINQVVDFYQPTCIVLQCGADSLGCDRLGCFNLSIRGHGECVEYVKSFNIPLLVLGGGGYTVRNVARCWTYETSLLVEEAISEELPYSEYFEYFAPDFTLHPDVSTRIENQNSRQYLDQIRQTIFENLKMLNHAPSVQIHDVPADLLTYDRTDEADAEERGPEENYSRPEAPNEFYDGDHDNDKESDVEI
T3 sequence (Q9Y618 whole entry, further chain): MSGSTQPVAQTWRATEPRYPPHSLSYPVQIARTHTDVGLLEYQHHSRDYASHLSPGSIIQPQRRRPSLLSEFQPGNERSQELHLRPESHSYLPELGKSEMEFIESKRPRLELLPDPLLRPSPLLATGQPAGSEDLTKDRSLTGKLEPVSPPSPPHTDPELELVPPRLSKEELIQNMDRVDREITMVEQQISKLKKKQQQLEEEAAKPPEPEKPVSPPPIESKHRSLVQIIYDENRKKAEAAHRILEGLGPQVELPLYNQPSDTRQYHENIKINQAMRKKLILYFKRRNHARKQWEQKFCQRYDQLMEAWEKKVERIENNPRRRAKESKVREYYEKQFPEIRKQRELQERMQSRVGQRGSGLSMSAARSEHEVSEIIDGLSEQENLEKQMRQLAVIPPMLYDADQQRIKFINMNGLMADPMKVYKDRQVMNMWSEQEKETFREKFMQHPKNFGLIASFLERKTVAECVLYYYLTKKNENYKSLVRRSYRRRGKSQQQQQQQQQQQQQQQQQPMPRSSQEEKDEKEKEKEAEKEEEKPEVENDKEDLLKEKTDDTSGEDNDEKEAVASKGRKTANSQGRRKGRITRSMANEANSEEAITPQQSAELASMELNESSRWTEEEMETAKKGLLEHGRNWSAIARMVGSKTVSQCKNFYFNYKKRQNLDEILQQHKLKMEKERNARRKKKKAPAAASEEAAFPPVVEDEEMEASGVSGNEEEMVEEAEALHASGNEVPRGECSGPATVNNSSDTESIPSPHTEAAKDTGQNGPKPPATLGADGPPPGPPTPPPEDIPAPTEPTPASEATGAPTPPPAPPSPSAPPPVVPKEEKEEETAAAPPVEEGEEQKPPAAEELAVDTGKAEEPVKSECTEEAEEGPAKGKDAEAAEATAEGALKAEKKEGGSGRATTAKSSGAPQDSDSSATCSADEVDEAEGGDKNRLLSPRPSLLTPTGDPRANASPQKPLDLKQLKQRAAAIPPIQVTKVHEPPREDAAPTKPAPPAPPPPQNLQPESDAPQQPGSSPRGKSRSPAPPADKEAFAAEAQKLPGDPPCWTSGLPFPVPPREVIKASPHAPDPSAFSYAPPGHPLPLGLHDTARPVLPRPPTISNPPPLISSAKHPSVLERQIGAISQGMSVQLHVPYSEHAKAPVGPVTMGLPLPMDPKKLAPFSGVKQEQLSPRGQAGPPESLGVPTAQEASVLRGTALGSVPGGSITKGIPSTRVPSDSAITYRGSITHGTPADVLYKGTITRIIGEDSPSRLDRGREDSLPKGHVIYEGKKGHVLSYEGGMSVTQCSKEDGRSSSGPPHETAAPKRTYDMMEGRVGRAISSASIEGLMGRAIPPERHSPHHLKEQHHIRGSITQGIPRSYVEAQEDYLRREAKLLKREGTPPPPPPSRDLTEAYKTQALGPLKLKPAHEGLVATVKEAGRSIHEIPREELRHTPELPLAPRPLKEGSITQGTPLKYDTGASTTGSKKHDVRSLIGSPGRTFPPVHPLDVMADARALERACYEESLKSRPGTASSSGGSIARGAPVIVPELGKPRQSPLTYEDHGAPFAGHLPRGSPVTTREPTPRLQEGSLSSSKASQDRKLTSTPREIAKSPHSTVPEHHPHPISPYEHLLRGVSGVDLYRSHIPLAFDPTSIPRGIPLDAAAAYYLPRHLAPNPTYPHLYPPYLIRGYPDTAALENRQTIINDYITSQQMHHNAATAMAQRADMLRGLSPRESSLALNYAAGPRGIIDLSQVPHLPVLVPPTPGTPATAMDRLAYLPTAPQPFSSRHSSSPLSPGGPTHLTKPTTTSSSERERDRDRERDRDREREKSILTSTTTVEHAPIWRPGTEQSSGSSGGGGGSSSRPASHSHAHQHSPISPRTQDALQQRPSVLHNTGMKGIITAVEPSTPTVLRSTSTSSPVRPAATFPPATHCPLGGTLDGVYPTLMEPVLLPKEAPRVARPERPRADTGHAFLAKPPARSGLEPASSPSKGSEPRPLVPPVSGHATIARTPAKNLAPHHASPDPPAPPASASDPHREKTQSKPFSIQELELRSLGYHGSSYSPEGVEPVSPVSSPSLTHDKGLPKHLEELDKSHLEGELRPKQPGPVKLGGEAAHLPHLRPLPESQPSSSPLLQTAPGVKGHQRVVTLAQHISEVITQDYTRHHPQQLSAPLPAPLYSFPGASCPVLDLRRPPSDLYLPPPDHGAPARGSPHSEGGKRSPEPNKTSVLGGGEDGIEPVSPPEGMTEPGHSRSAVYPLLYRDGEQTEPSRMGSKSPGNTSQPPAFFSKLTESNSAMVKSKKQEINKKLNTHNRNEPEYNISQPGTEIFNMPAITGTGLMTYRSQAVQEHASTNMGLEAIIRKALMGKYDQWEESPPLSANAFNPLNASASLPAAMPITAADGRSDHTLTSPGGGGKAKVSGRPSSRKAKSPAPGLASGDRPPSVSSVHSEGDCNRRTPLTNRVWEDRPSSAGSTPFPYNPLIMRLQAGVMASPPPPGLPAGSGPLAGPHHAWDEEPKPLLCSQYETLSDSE

Structure (SMILES)	pIC50 [1]	pIC50 (Histone deacetylase 2 [2])	pIC50 [3]	pIC50 (Histone deacetylase 1 [4])	other results
CCNNC(=O)c1ccc(CNC(=O)[C@H](Cc2c[nH]c3ccccc23)NC(=O)c2ccc(OC)cc2)cc1	6.41	7.05	7.46	7.02	
COc1ccc(C(=O)N[C@@H](Cc2c[nH]c3ccccc23)C(=O)NCc2ccc(C(=O)NNc3ccccc3)cc2)cc1	< 4.00	< 5.30	< 5.30	< 5.30	pEC50 (MV4-11 [5]): < 4.70
COc1ccc(C(=O)N[C@@H](Cc2c[nH]c3ccccc23)C(=O)NCc2ccc(C(=O)NNC3CCCC3)cc2)cc1	< 4.00	< 5.30	< 5.30	< 5.30	pEC50 (MV4-11 [5]): < 4.70
CCCCCNNC(=O)c1ccc(CNC(=O)[C@H](Cc2c[nH]c3ccccc23)NC(=O)c2ccc(OC)cc2)cc1	< 4.00	6.48	7.96	7.53	
CCCNNC(=O)CCCCCNC(=O)[C@H](Cc1c[nH]c2ccccc12)NC(=O)c1ccc(OC)cc1	< 4.00	6.68	7.91	7.10	
O=C(CCCCCCC(=O)Nc1ccccc1)NO					Activity (MV4-11 [15]): Active
COc1ccc(C(=O)N[C@@H](Cc2c[nH]c3ccccc23)C(=O)NCc2ccc(C(=O)Nc3ccccc3N)cc2)cc1	< 4.00				inhibition (Histone deacetylase 2 [6]): Active; pIC50 [16]: 6.87; pIC50 (Histone deacetylase 1 [7]): 7.30; inhibition [8]: Active; pIC50 (Histone deacetylase 2 [9]): 6.46; pIC50 (Histone deacetylase 1 [17]): 7.19; pIC50 [18]: 6.36; pIC50 (Histone deacetylase 2 [10]): 6.77; pIC50 [19]: 6.74; pIC50 (Histone deacetylase 2 [11]): 6.92; pIC50 (Histone deacetylase 2 [12]): 6.60; pIC50 (Histone deacetylase 1 [13]): 7.46; pIC50 [20]: 6.03; pIC50 (Histone deacetylase 1 [14]): 7.00

Further lines, with some results ahead:

pIC50 [1]	pIC50 (Histone deacetylase 2 [2])	pIC50 [3]	pIC50 (Histone deacetylase 1 [4])	Structure (SMILES)	other results
< 4.00	6.71	7.78	7.27	CCCCNNC(=O)c1ccc(CNC(=O)[C@H](Cc2c[nH]c3ccccc23)NC(=O)c2ccc(OC)cc2)cc1	
< 4.00	6.55	8.55	7.54	CCCNNC(=O)/C=C/c1ccc(OC[C@H](Cc2c[nH]c3ccccc23)NC(=O)c2ccc(OC)cc2)cc1	pEC50 (MV4-11 [5]): 6.61
< 4.00	6.54		7.20	CCCNNC(=O)c1ccc(CNC(=O)[C@H](Cc2c[nH]c3ccccc23)NC(=O)c2ccc(OC)cc2)cc1	inhibition (Histone deacetylase 2 [6]): Active; pIC50 (Histone deacetylase 1 [7]): 7.30; inhibition [8]: Active; pIC50 (Histone deacetylase 2 [9]): 6.37; pIC50 (Histone deacetylase 2 [10]): 6.59; pIC50 (Histone deacetylase 2 [11]): 6.71; pIC50 (Histone deacetylase 2 [12]): 6.44; pIC50 (Histone deacetylase 1 [13]): 7.48; pIC50 (Histone deacetylase 1 [14]): 7.04
< 4.00	6.72	8.28	7.04	CCCNNC(=O)CCCCCCNC(=O)[C@H](Cc1c[nH]c2ccccc12)NC(=O)c1ccc(OC)cc1	
< 4.00	6.70	7.92	7.28	CCCNNC(=O)CCCCCCCNC(=O)[C@H](Cc1c[nH]c2ccccc12)NC(=O)c1ccc(OC)cc1	
